In brackets after ≈: the same amount, converted by molar mass.
Columns and labels:
Assay type in all cases: functional
Enterococcus faecium [1] = assay: Antibacterial activity against Enterococcus faecium CIP 107387 after 18 hrs by agar dilution method; details: CIP 107387, 18 h
How it was run: (§1)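 Agar-dilution MIC against Gram-positive strains. Compounds in DMSO, geometric dilutions giving final 100−0.75 mg/L in Mueller Hinton agar. Strains grown 18 h at 37 °C in trypticase soy broth, diluted in sterile water, spotted by Steers inoculator (about 1000 UFC/spot). Plates incubated 18 h at 37 °C; DMSO blank; ofloxacin positive control. MIC = lowest concentration with no visible growth.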

Enterococcus faecium [2] = assay: Antibacterial activity against Enterococcus faecium N507 after 18 hrs by agar dilution method; details: N507, 18 h; how it was run: as §1
Enterococcus faecalis [3] = assay: Antibacterial activity against Enterococcus faecalis N518 after 18 hrs by agar dilution method; details: N518, 18 h; how it was run: as §1
Staphylococcus aureus [4] = assay: Antibacterial activity against Staphylococcus aureus CIP 53154 after 18 hrs by agar dilution method; details: CIP 53154, 18 h; how it was run: as §1
Staphylococcus aureus [5] = assay: Antibacterial activity against Staphylococcus aureus CRBIP 2121 after 18 hrs by agar dilution method; details: CRBIP 2121, 18 h; how it was run: as §1
Staphylococcus aureus [6] = assay: Antibacterial activity against Staphylococcus aureus CIP 7625 after 18 hrs by agar dilution method; details: CIP 7625, 18 h; how it was run: as §1
Enterococcus faecium [7] = assay: Antibacterial activity against Enterococcus faecium N823 after 18 hrs by agar dilution method; details: N823, 18 h; how it was run: as §1
Enterococcus gallinarum [8] = assay: Antibacterial activity against Enterococcus gallinarum CIP 105985 after 18 hrs by agar dilution method; details: CIP 105985, 18 h; how it was run: as §1
[9] = tested on: Enterococcus casseliflavus; assay: Antibacterial activity against Enterococcus casseliflavus N487 after 18 hrs by agar dilution method; details: N487, 18 h; how it was run: as §1
Enterococcus gallinarum [10] = assay: Antibacterial activity against Enterococcus gallinarum N492 after 18 hrs by agar dilution method; details: N492, 18 h; how it was run: as §1
Enterococcus hirae = assay: Antibacterial activity against Enterococcus hirae CIP 5855 after 18 hrs by agar dilution method; details: CIP 5855, 18 h; how it was run: as §1
MRC5 = assay: Cytotoxicity against human MRC5 cells assessed as growth inhibition at 10^-6 M after 72 hrs by MTS assay relative to control; details: MRC5, 72 h, read-out: GI
How it was run: (§2)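 Cells from ATCC; HCT-116 grown in RPMI 1640 and MRC5 in DMEM, each with 10% FCS and 1% glutamine, 37 °C, 5% CO2. Seeded at 2.5 × 10^3 cells/well, cultured 24 h, then exposed to compounds at 1 and 10 μM final for 72 h. MTS read-out, absorbance 490 nm; percent index from treated/control OD490 × 100, three experiments.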

[11] = tested on: Staphylococcus saprophyticus; assay: Antibacterial activity against Staphylococcus saprophyticus E260 after 18 hrs by agar dilution method; details: E260, 18 h; how it was run: as §1
Enterococcus durans = assay: Antibacterial activity against Enterococcus durans CIP 104999 after 18 hrs by agar dilution method; details: CIP 104999, 18 h; how it was run: as §1
HCT-116 = assay: Cytotoxicity against human HCT116 cells assessed as growth inhibition at 10^-6 M after 72 hrs by MTS assay relative to control; details: HCT-116, 72 h, read-out: GI; how it was run: as §2
Staphylococcus aureus [12] = assay: Antibacterial activity against Staphylococcus aureus ATCC 25923 after 18 hrs by agar dilution method; details: ATCC 25923, 18 h; how it was run: as §1
Enterococcus faecalis [13] = assay: Antibacterial activity against Enterococcus faecalis CIP 104676 after 18 hrs by agar dilution method; details: CIP 104676, 18 h; how it was run: as §1
Bacillus spizizenii = assay: Antibacterial activity against Bacillus subtilis ATCC 6633 after 18 hrs by agar dilution method; details: ATCC 6633, 18 h; how it was run: as §1
Streptococcus agalactiae = assay: Antibacterial activity against Streptococcus agalactiae CIP 103227 after 18 hrs by agar dilution method; details: ATCC 13813, 18 h; how it was run: as §1
Staphylococcus aureus [14] = assay: Antibacterial activity against Staphylococcus aureus CIP 483 after 18 hrs by agar dilution method; details: CIP 483, 18 h; how it was run: as §1
[15] = tested on: Enterococcus casseliflavus; assay: Antibacterial activity against Enterococcus casseliflavus CIP 103018 after 18 hrs by agar dilution method; details: CIP 103018, 18 h; how it was run: as §1
Enterococcus faecalis [16] = assay: Antibacterial activity against Enterococcus faecalis N491 after 18 hrs by agar dilution method; details: N491, 18 h; how it was run: as §1
Corynebacterium striatum = assay: Antibacterial activity against Corynebacterium striatum N840 after 18 hrs by agar dilution method; details: N840, 18 h; how it was run: as §1
Listeria innocua = assay: Antibacterial activity against Listeria innocua E044 after 18 hrs by agar dilution method; details: E044, 18 h; how it was run: as §1
Enterococcus faecium [17] = assay: Antibacterial activity against Enterococcus faecium N490 after 18 hrs by agar dilution method; details: N490, 18 h; how it was run: as §1

## CC1(C)CCC[C@]2(C)[C@@H]1CC[C@]1(CO)O[C@@H](C3=CC(=O)OC3O)C[C@H]12 (stereo not given in full)
Enterococcus faecium [1]
  MIC: > 46 µM
Enterococcus faecium [2]
  MIC: > 46 µM
Enterococcus faecalis [3]
  MIC: > 46 µM
Staphylococcus aureus [4]
  MIC: > 46 µM
Staphylococcus aureus [5]
  MIC: > 46 µM
Staphylococcus aureus [6]
  MIC: > 46 µM
Enterococcus faecium [7]
  MIC: > 46 µM
Enterococcus gallinarum [8]
  MIC: > 46 µM
[9]
  MIC: > 46 µM
Enterococcus gallinarum [10]
  MIC: > 46 µM
Enterococcus hirae
  MIC: > 46 µM
MRC5
  inhibition of growth at 1 µM: 29%
[11]
  MIC: > 46 µM
Enterococcus durans
  MIC: > 46 µM
HCT-116
  inhibition of growth at 1 µM: 0%
Staphylococcus aureus [12]
  MIC: > 46 µM
Enterococcus faecalis [13]
  MIC: > 46 µM
Bacillus spizizenii
  MIC: 46 µM (≈ 16.1 µg/mL)
Streptococcus agalactiae
  MIC: > 46 µM
Staphylococcus aureus [14]
  MIC: > 46 µM
[15]
  MIC: > 46 µM
Enterococcus faecalis [16]
  MIC: > 46 µM
Corynebacterium striatum
  MIC: > 46 µM
Listeria innocua
  MIC: > 46 µM
Enterococcus faecium [17]
  MIC: > 46 µM

— ChEMBL document CHEMBL3585281, “Antibacterial Labdane Diterpenoids from Vitex vestita” (2015)
